Assay results taken from BindingDB's records for doi:10.1021/jm0309203 (University of Bath, 2003).

Tests used:
[1] = target: Mu-type opioid receptor (Homo sapiens, UniProt P35372); experiment: Binding affinity against cloned human Opioid receptor mu 1 transfected into chinese hamster ovary cells using [3H]DAMGO as radioligand
In short: (§1)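 Competition binding in CHO cells transfected with cloned human opioid receptors, using [3H]DAMGO (μ), [3H]Cl-DPDPE (δ) and [3H]U69,593 (κ) as displaced radioligands. Hill slopes were examined. Data are averages of two experiments, each run in triplicate.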

[2] = target: Delta-type opioid receptor (Homo sapiens, UniProt P41143); experiment: Binding affinity against cloned human Opioid receptor delta 1 transfected into chinese hamster ovary cells using [3H]Cl-DPDPE as radioligand; in short: as §1
Sequence of Delta-type opioid receptor (P41143 whole entry): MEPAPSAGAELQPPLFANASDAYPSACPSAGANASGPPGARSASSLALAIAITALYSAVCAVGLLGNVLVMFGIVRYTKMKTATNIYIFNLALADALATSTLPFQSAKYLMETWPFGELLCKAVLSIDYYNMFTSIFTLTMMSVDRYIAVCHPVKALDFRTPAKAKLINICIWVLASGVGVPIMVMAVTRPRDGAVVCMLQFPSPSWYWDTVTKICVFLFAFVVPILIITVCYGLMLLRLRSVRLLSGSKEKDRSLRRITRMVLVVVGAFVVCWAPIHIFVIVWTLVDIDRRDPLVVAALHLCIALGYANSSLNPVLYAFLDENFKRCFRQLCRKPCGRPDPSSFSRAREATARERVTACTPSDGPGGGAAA

Sequence of Mu-type opioid receptor (P35372 whole entry): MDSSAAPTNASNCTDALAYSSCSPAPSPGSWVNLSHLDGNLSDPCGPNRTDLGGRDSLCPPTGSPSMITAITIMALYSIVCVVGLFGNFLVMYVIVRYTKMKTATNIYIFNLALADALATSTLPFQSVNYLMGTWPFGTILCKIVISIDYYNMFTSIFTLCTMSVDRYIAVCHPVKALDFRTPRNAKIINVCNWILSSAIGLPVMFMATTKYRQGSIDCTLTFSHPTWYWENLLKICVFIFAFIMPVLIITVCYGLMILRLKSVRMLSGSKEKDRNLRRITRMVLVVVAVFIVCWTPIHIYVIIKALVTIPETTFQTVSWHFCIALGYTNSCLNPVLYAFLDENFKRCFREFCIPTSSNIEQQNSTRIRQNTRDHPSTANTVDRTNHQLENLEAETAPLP

## NC(=Nc1ccc2[nH]c3c(c2c1)C[C@@]1(O)C2Cc4ccc(O)c5c4[C@@]1(CCN2CC1CC1)[C@H]3O5)NCc1ccccc1 [7-benzylamino(imino)methylamino-22-cyclopropylmethyl-14-oxa-11,22-diazaheptacyclo[13.9.1.01,13.02,21.04,12.05,10.019,25]pentacosa-4(12),5(10),6,8,15,17,19(25)-heptaene-2,16-diol]
[1]
  Ki: 10 nM

## CCCNC(=Nc1ccc2[nH]c3c(c2c1)C[C@@]1(O)C2Cc4ccc(O)c5c4[C@@]1(CCN2CC1CC1)[C@H]3O5)NCC1CC1 [22-cyclopropylmethyl-7-cyclopropylmethylamino(propylimino)methylamino-14-oxa-11,22-diazaheptacyclo[13.9.1.01,13.02,21.04,12.05,10.019,25]pentacosa-4(12),5(10),6,8,15,17,19(25)-heptaene-2,16-diol]
[2]
  Ki: 15 nM
